The values below come from ChEMBL document CHEMBL5678802, “Small-molecule p21-activated kinase inhibitor PF-3758309 is a potent inhibitor of oncogenic signaling and tumor growth” (Proc Natl Acad Sci U S A, 2010).

Test [1] relates to RKO. Kind of test: Antiproliferative activity against human RKO cells assessed as inhibition of cell proliferation incubated for 3 days by CellTiter-Glo Luminescent Cell Viability Assay. The class given is functional, cell-based. As to conditions: 72 h. In outline:
(§1)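 Cells of each line were plated in 384-well plates on day 1 and exposed to compound from day 2 for 3 days. On day 5 all medium was aspirated. Viable cell number was read by CellTiter-Glo luminescence, which quantifies cellular ATP.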
Background: Cellular ATP, detected with luciferase, serves as a proxy for viable cell number.

In test [2] the test system is HCC827. Description: Antiproliferative activity against human HCC827 cells assessed as inhibition of cell proliferation incubated for 3 days by CellTiter-Glo Luminescent Cell Viability Assay. The class given is functional, cell-based. The note with it: HCC827, 72 h. An outline of the steps: (§2)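 Cancer cell lines seeded in 384-well plates on day 1; compound added on day 2 and left for 3 days. On day 5 all medium was aspirated, and viable cells were quantified by CellTiter-Glo luminescence, which measures cellular ATP. Dose-dependent effects on proliferation were determined.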

In test [3] the test system is PANC-03-27. Kind of test: Antiproliferative activity against human PANC-03-27 cells assessed as inhibition of cell proliferation incubated for 3 days by CellTiter-Glo Luminescent Cell Viability Assay. The class given is functional, cell-based. As to conditions: PANC-03-27, 72 h. In outline:
as §1

Test [4] deals with SW1990. Description: Antiproliferative activity against human SW1990 cells assessed as inhibition of cell proliferation incubated for 3 days by CellTiter-Glo Luminescent Cell Viability Assay. It is filed as functional, cell-based. As to conditions: SW1990, 72 h. In outline:
as §1

Test [5] has as its system ASPC1. Description: Antiproliferative activity against human ASPC1 cells assessed as inhibition of cell proliferation incubated for 3 days by CellTiter-Glo Luminescent Cell Viability Assay. The class given is functional, cell-based. The note with it: ASPC1, 72 h. In outline:
as §2

In test [6] the test system is HCC4006. Kind of test: Inhibition of anchorage independent cell growth in human HCC4006 cells incubated for 6 days by Alamar blue reagent based fluorescence plate reader analysis. The class given is functional. As to conditions: HCC4006, 144 h. Background: The colour change of resazurin is a common sign of viable cells or microbes.
In test [7] the test system is NCI-H1770. Kind of test: Inhibition of anchorage independent cell growth in human NCI-H1770 cells incubated for 6 days by Alamar blue reagent based fluorescence plate reader analysis. It is filed as functional. The note with it: NCI-H1770, 144 h.
The subject of test [8] is NCI-H358. Kind of test: Inhibition of anchorage independent cell growth in human NCI-H358 cells incubated for 6 days by Alamar blue reagent based fluorescence plate reader analysis. The note with it: NCI-H358, 144 h. It is filed as functional.
For test [9], the system named is Hs-578T. Description: Antiproliferative activity against human Hs-578T cells assessed as inhibition of cell proliferation incubated for 3 days by CellTiter-Glo Luminescent Cell Viability Assay. It is filed as functional, cell-based. The note with it: 72 h. An outline of the steps:
as §2

Test [10] concerns MDA-MB-361. Kind of test: Antiproliferative activity against human MDA-MB-361 cells assessed as inhibition of cell proliferation incubated for 3 days by CellTiter-Glo Luminescent Cell Viability Assay. As to conditions: MDA-MB-361, 72 h. It is filed as functional, cell-based. An outline of the steps:
as §2

In test [11] the test system is HCT-116. Description: Inhibition of anchorage independent cell growth in human HCT-116 cells incubated for 6 days by Alamar blue reagent based fluorescence plate reader analysis. The class given is functional. The note with it: HCT-116, 144 h.
The target in test [12] is Ribosomal protein S6 kinase alpha-2 (Homo sapiens, UniProt Q15349). Description: Inhibition of human RSK3 in presence of ATP relative to control. The note with it: concentration not given here.
Sequence of Ribosomal protein S6 kinase alpha-2 (Q15349 whole entry): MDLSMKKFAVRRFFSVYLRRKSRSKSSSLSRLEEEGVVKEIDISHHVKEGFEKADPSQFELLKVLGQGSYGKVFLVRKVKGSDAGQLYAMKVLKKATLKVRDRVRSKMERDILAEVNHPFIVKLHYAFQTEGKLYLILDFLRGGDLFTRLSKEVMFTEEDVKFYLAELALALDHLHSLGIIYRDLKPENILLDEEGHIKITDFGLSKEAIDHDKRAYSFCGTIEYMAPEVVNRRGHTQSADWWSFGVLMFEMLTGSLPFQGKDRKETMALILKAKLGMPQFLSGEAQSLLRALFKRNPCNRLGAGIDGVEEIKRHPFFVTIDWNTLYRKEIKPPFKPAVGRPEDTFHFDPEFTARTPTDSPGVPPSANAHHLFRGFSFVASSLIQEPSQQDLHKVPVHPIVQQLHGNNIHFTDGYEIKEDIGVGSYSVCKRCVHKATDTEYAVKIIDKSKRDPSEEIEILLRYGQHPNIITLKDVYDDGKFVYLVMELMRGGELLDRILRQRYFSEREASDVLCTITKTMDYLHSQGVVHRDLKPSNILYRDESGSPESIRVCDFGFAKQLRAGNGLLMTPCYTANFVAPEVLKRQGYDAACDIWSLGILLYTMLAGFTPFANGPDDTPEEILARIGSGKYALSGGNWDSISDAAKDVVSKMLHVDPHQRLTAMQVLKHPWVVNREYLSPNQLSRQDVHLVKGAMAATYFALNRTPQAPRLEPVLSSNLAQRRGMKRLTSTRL
Test [13] deals with Proto-oncogene tyrosine-protein kinase Src (Homo sapiens, UniProt P12931). Description: Inhibition of human SRC in presence of ATP relative to control. As to conditions: concentration not given here.
Sequence of Proto-oncogene tyrosine-protein kinase Src (P12931 2-536 limits assumed): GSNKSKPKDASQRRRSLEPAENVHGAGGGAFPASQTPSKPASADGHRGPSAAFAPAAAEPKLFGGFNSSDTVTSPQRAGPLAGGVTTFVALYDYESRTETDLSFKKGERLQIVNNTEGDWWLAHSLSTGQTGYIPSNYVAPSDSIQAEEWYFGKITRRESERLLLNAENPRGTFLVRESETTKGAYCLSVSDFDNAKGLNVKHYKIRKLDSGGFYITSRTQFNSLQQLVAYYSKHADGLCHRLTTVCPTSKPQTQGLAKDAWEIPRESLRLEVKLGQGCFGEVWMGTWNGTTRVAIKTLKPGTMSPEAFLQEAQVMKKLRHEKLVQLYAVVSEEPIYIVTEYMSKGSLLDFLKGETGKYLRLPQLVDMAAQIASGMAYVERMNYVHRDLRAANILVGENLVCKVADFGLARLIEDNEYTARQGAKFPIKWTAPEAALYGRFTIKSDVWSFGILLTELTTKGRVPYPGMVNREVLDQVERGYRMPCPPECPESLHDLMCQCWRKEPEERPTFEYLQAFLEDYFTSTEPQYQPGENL
Test [14] addresses RAC-gamma serine/threonine-protein kinase (Homo sapiens, UniProt Q9Y243). Kind of test: Inhibition of human AKT3 in presence of ATP relative to control. The note with it: concentration not given here.
Test [15] has as its target T1, Receptor-type tyrosine-protein kinase FLT3 (Homo sapiens, UniProt P36888).
T1 sequence (P36888 whole entry): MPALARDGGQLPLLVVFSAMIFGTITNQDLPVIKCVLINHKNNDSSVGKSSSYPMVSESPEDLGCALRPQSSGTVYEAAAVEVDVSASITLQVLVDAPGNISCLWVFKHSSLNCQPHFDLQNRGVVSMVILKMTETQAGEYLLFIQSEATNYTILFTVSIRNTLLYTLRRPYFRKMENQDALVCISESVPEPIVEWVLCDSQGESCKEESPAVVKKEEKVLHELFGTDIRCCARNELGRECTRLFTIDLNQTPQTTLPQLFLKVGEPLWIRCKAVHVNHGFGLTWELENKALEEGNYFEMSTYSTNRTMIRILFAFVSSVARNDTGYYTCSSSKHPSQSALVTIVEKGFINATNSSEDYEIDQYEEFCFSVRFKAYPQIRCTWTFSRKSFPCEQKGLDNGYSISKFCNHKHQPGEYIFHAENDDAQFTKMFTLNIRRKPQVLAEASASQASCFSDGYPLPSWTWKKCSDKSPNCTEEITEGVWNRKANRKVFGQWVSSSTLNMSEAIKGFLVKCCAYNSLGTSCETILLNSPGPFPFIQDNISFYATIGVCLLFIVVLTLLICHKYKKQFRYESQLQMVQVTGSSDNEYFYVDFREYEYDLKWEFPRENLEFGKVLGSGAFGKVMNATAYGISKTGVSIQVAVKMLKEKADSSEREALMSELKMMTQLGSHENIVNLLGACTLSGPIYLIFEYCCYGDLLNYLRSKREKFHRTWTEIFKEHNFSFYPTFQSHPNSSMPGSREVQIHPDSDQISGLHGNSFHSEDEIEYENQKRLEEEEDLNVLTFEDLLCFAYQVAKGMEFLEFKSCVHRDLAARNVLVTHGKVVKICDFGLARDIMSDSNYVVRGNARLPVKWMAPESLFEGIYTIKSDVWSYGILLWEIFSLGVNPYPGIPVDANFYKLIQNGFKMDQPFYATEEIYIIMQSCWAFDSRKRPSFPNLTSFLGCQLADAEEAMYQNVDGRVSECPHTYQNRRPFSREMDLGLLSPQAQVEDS
Description: Inhibition of human FLT3 assessed as inhibition constant in presence of ATP.

The target in test [16] is Protein kinase C theta type (Homo sapiens, UniProt Q04759). Kind of test: Inhibition of human PKCtheta assessed as inhibition constant in presence of ATP.
Sequence of Protein kinase C theta type (Q04759 whole entry): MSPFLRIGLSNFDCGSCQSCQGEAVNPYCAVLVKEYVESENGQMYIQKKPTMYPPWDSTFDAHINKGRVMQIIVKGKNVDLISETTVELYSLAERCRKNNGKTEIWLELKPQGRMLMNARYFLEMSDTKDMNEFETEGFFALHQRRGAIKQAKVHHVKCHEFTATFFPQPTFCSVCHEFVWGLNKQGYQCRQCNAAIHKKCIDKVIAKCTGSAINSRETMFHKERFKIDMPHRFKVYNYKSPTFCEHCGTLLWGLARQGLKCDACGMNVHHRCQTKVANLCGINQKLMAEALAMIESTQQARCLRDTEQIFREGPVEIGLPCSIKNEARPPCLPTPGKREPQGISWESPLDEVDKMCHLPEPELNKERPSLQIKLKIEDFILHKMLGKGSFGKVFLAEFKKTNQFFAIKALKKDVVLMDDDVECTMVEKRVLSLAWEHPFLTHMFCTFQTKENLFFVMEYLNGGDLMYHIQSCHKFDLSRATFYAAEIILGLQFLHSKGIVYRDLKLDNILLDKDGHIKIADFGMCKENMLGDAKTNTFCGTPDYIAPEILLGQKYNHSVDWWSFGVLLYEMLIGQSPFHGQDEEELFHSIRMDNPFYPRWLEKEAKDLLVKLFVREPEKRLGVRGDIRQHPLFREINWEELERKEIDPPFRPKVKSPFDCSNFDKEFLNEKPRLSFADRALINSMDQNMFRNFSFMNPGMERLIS
Test [17] concerns the target T2, Tyrosine-protein kinase Fgr (Homo sapiens, UniProt P09769). Description: Inhibition of human FGR assessed as inhibition constant in presence of ATP.
Test [18] has as its target Protein kinase C gamma type (Homo sapiens, UniProt P05129). Description: Inhibition of human PKCgamma assessed as inhibition constant in presence of ATP.
Test [19] addresses Ribosomal protein S6 kinase alpha-3 (Homo sapiens, UniProt P51812). Kind of test: Inhibition of human RSK2 in presence of ATP.
Test [20] deals with T1, Receptor-type tyrosine-protein kinase FLT3. Kind of test: Inhibition of human FLT3 in presence of ATP.
Test [21] addresses Tyrosine-protein kinase Fyn (Homo sapiens, UniProt P06241). Kind of test: Inhibition of human FYN in presence of ATP.
Test [22] addresses T2, Tyrosine-protein kinase Fgr. Kind of test: Inhibition of human FGR in presence of ATP.
In test [23] the test system is HCT-116. Description: Antitumor activity against human HCT-116 cells xenografted in nude mouse assessed as tumor growth inhibition at 0.12 mg/kg administered via pump for 9 days relative to control. The class given is functional. The note with it: HCT-116, 216 h, time 9 day, read-out: TGI.
Test [24] relates to HCT-116. Kind of test: Antitumor activity against human HCT-116 cells xenografted in nude mouse assessed as reduction in AKT1 phosphorylation at S473 residue at 15 to 150 mg/kg/day administered via pump for 18 hrs by Reverse-Phase protein array analysis. It is filed as functional, organism-based. The note with it: dose 15-150 mg/kg/day. (In general: In xenograft studies the graft and the host belong to different species.)

pIC50, pKi: −log10 of the molar value. Calls of active or inactive are those of the source. No cut-off for these calls is given here.

T2 sequence (P09769 whole entry): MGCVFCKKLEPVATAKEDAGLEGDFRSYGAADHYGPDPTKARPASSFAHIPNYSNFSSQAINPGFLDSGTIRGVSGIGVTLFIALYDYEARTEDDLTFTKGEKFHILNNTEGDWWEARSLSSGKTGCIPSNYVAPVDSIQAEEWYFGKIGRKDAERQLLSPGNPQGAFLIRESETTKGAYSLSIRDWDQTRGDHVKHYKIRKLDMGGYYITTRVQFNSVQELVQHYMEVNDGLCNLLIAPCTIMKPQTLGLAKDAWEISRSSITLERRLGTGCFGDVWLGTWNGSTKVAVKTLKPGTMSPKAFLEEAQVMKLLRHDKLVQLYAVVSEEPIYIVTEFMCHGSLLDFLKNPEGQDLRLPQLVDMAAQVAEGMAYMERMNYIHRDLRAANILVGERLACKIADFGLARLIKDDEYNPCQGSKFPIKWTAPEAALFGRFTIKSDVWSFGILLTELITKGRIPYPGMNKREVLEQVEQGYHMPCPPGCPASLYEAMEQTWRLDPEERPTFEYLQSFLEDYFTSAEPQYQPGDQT
Sequence of Tyrosine-protein kinase Fyn (P06241 whole entry): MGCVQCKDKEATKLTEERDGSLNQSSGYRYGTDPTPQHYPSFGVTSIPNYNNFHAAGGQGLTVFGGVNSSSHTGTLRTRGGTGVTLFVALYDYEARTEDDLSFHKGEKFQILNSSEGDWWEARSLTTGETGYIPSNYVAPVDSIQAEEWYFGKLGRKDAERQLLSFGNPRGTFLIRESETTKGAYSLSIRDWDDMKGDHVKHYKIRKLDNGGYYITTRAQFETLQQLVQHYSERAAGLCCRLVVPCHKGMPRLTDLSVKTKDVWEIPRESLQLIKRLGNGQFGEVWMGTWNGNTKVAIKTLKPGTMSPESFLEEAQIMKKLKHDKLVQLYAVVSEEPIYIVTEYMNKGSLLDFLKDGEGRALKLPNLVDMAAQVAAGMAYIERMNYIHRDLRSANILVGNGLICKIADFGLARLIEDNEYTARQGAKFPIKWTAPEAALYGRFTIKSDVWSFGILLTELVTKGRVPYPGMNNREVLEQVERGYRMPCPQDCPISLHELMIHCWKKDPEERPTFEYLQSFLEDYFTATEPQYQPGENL
Sequence of RAC-gamma serine/threonine-protein kinase (Q9Y243 whole entry): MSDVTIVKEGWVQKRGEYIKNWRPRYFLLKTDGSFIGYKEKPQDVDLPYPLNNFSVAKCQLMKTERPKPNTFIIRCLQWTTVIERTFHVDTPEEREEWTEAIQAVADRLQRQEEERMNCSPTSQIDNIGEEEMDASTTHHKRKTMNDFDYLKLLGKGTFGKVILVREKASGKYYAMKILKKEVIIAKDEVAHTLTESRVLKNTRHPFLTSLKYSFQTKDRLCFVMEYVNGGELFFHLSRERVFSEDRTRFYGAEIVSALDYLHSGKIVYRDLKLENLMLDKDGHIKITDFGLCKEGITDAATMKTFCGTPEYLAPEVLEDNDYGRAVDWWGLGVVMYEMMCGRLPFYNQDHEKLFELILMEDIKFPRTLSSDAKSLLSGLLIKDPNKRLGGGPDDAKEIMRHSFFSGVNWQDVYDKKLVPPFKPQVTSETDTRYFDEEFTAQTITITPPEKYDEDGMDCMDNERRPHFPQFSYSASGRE
Sequence of Ribosomal protein S6 kinase alpha-3 (P51812 whole entry): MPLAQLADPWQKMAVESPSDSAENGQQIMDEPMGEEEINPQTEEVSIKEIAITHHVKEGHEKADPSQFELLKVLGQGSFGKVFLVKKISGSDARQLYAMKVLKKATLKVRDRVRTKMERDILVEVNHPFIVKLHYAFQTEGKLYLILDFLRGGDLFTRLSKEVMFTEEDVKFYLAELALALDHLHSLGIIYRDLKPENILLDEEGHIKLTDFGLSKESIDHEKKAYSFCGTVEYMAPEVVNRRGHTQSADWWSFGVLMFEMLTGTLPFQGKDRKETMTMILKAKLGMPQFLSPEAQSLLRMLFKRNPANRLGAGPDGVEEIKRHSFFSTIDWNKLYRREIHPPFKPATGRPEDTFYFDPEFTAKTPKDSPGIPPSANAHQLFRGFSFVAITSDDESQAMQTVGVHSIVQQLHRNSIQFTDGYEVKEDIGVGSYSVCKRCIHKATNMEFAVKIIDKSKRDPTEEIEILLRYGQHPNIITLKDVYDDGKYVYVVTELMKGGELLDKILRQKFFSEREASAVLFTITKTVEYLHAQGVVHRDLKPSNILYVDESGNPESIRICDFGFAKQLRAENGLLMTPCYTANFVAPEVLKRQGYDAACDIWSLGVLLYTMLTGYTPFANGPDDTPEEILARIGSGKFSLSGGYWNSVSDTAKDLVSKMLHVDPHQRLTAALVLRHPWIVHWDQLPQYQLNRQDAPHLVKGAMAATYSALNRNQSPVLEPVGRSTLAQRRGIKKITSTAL

`Cc1nc(Nc2n[nH]c3c2CN(C(=O)N[C@H](CN(C)C)c2ccccc2)C3(C)C)c2sccc2n1` [PF-03758309]: the pIC50 (as a rule, the negative decadic logarithm of the IC50, by convention in mol/L) in test [1] was 8.74; in [2], 8.04; in [3], 7.49; in test [4], 6.90; in test [5], 5.74; in [6], 8.42. Also, the pIC50 in test [7] is 8.74; in [8], 8.11; in test [9], 9.43; in [10], 8.16; in test [11], 9.62; in test [19], 8.70. Also, the pIC50 in test [20] was 7.02; in test [21] it was 7.34; in [22], 7.63. The inhibition (as a rule, the relative decrease from the control value, in per cent) in [12] stood at 98%; in test [13], 96%; in test [14], 74%. Also, the negative-log Ki (pKi) (in general, the Ki on a negative log10 scale, so that one unit is a factor of ten) is 7.09 in [15], 8.00 in [16], 7.82 in test [17] and 7.37 in test [18]. For the same compound, in test [23], the inhibition in vivo at 0.12 mg/kg was determined as 16%. Moreover, the result in test [24] was Active.
